Experimental data: ChEMBL document CHEMBL1833818, “Synthesis of phenanthroindolizidine alkaloids and evaluation of their antitumor activities and toxicities” (Bioorg Med Chem Lett, 2011)

Tests used:
HCT-116 [1] = assay: Cytotoxicity against human HCT116 cells after 96 hrs by […] assay; type: functional, cell-based; details: HCT-116, 96 h
Summary of the method: (§1)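 Exponentially growing cells seeded at 10³ cells/well; serially diluted compounds added next day, 96 h exposure. Tetrazolium reagent (2-(2-methoxy-4-nitrophenyl)-3-(4-nitrophenyl)-5-(2,4-disulfophenyl)-2H-tetrazolium) added, 1 h at 37 °C, absorbance 450 nm. IC50 = concentration inhibiting growth 50% versus solvent-treated cells.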

HT-29 = assay: Cytotoxicity against human HT-29 cells after 96 hrs by […] assay; type: functional, cell-based; details: HT-29, 96 h; summary of the method: as §1
A549 = assay: Cytotoxicity against human A549 cells after 96 hrs by […] assay; type: functional, cell-based; details: A549, 96 h; summary of the method: as §1
Mus musculus [2] = assay: Toxicity in human HCT116 cells xenografted nude mouse assessed as mortality at 200 mg/kg, ip; type: organism-based, HCT-116; design: dose 200 mg/kg, route intraperitoneal; details: in vivo
Summary of the method: (§2)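 HCT116 cells, 2 × 10⁶ per mouse, implanted s.c. in 6-week-old male nude mice. Mice were grouped 5 per group once the estimated tumour volume reached about 100 mm³ (day 0). Samples were given i.p. 10 times, on days 1–5 and 8–12. Tumours were excised and weighed on day 21 after inoculation. Mortality was recorded per group.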

HCT-116 [3] = assay: Antitumor activity against human HCT116 cells xenografted in nude mouse assessed as tumor growth inhibition at 200 mg/kg, ip administered 10 times on days 1 to 5 and 8 to 12 measured on day 21 post-implantation relative to control; type: functional; details: HCT-116, ip, 504 h, route intraperitoneal, read-out: GI
Summary of the method: (§3)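 HCT116 cells (2 × 10⁶/mouse) implanted s.c. in 6-week-old male nude mice; groups of 5 formed when estimated tumor volume reached about 100 mm³ (day 0). Dosing i.p. on days 1–5 and 8–12. Tumors excised and weighed day 21 after inoculation; inhibition rate (%) = [1 − mean tumor weight treated/mean tumor weight control] × 100.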

Mus musculus [4] = assay: Toxicity in human HCT116 cells xenografted nude mouse assessed as mortality at 100 mg/kg, ip; type: organism-based, HCT-116; design: dose 100 mg/kg, route intraperitoneal; details: in vivo; summary of the method: as §2
HCT-116 [5] = assay: Antitumor activity against human HCT116 cells xenografted in nude mouse assessed as tumor growth inhibition at 100 mg/kg, ip administered 10 times on days 1 to 5 and 8 to 12 measured on day 21 post-implantation relative to control; type: functional; details: HCT-116, ip, 504 h, route intraperitoneal, read-out: GI; summary of the method: as §3
[6] = Toxicity in human HCT116 cells xenografted nude mouse assessed as mortality at 6.25 mg/kg, ip; type: organism-based, HCT-116; design: dose 6.25 mg/kg, route intraperitoneal; details: in vivo, read-out: Activity; summary of the method: as §2
Mus musculus [7] = assay: Toxicity in mouse Meth-A cells xenografted BALB/c mouse assessed as mortality at 50 mg/kg, iv; type: organism-based; design: dose 50 mg/kg, route intravenous; details: in vivo
Summary of the method: (§4)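 Meth A sarcoma cells, 2.5 × 10⁵ per mouse, inoculated s.c. into 7-week-old male BALB/c mice, 5 per group. Samples were injected i.v. on days 1, 5 and 9. Tumours were excised and weighed on day 21 after inoculation. Mortality was recorded per group as deaths/5.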

Mus musculus [8] = assay: Toxicity in mouse Meth-A cells xenografted BALB/c mouse assessed as mortality at 25 mg/kg, iv; type: organism-based; design: dose 25 mg/kg, route intravenous; details: in vivo; summary of the method: as §4
[9] = Antitumor activity against mouse Meth-A cells xenografted in BALB/c mouse assessed as tumor growth inhibition at 25 mg/kg, iv administered on day 1, 5, 9 and measured on day 21 post-implantation relative to control; type: functional; details: read-out: GI
Summary of the method: (§5)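 Meth A sarcoma cells (2.5 × 10⁵/mouse) inoculated s.c. into 7-week-old male BALB/c mice, 5 per group; i.v. injection on days 1, 5 and 9. Tumors excised and weighed on day 21 post-inoculation; inhibition rate (%) = [1 − mean tumor weight treated/mean tumor weight control] × 100. Mortality also recorded.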

[10] = Antitumor activity against mouse Meth-A cells xenografted in BALB/c mouse assessed as tumor growth inhibition at 50 mg/kg, iv administered on day 1, 5, 9 and measured on day 21 post-implantation relative to control; type: functional; details: read-out: GI; summary of the method: as §5
[11] = Antitumor activity against mouse Meth-A cells xenografted in BALB/c mouse assessed as tumor growth inhibition at 100 mg/kg, iv administered on day 1, 5, 9 and measured on day 21 post-implantation relative to control; type: functional; details: read-out: GI; summary of the method: as §5
Mus musculus [12] = assay: Toxicity in mouse Meth-A cells xenografted BALB/c mouse assessed as mortality at 100 mg/kg, iv; type: organism-based; design: dose 100 mg/kg, route intravenous; details: in vivo; summary of the method: as §4
Mus musculus [13] = assay: Toxicity in human HCT116 cells xenografted nude mouse assessed as mortality at 135 mg/kg, ip; type: organism-based, HCT-116; design: dose 135 mg/kg, route intraperitoneal; details: in vivo; summary of the method: as §2
HCT-116 [14] = assay: Antitumor activity against human HCT116 cells xenografted in nude mouse assessed as tumor growth inhibition at 135 mg/kg, ip administered 10 times on days 1 to 5 and 8 to 12 measured on day 21 post-implantation relative to control; type: functional; details: HCT-116, ip, 504 h, route intraperitoneal, read-out: GI; summary of the method: as §3

SMILES | IC50 (HCT-116 [1]) [nM] | IC50 (HT-29) [nM] | IC50 (A549) [nM] | further results
COc1cc2c3c(c4ccc(O)cc4c2cc1OC)[C@@H](O)[C@H]1CCCN1C3 | 32.4 | 37 | 30.6 | –
COc1ccc2c3c(c4cc(OC)c(OC)cc4c2c1)CN1CCC[C@H]1C3 | 41.7 | 45.1 | 43.8 | –
COc1cc2c3c(c4ccc(O)cc4c2cc1OC)C[C@H]1CCCN1C3 | 59.9 | 158 | 58.2 | –
COc1cc2c3c(c4cc(O)ccc4c2cc1OC)C[C@@H]1CCCN1C3 | 23.5 | 32.1 | 21.6 | –
COc1cc2c3c(c4cccc(O)c4c2cc1OC)C[C@@H]1CCCN1C3 | 4.7 | 452 | 5.5 | –
COc1cc2c3c(c4ccc(OC(C)=O)cc4c2cc1OC)C[C@@H]1CCCN1C3 | 2 | 3.5 | 2.8 | Activity (Mus musculus [2]): Non-toxic; inhibition in vivo at 200 mg/kg (HCT-116 [3]): 34.7%
COc1cc2c3c(c4ccccc4c2cc1OC)C[C@@H]1CCCN1C3 | 49.6 | 57.1 | 48.9 | Activity (Mus musculus [4]): Non-toxic; inhibition in vivo at 100 mg/kg (HCT-116 [5]): 21%
COc1cc2c3c(c4ccc(F)cc4c2cc1OC)C[C@@H]1CCCN1C3 | 48.1 | 58.9 | 51 | Activity (Mus musculus [4]): Non-toxic; inhibition in vivo at 100 mg/kg (HCT-116 [5]): 30.7%; Activity (Mus musculus [2]): Toxic; mortality [6]: 10%
CCc1ccc2c3c(c4cc(OC)c(OC)cc4c2c1)CN1CCC[C@H]1C3 | 403 | 484 | 441 | –
CCOc1cc2c3c(c4ccc(O)cc4c2cc1OCC)C[C@@H]1CCCN1C3 | 38.8 | 80.5 | 42.2 | –
Oc1ccc2c3c(c4cc5c(cc4c2c1)OCO5)CN1CCC[C@H]1C3 | 377 | 879 | 392 | –
COc1cc2c3c(c4ccc(O)cc4c2cc1OC)[C@@H](O)[C@@H]1CCCN1C3 | 44.4 | 53.6 | 52.3 | –
COc1cc2c3c(c4ccc(O)cc4c2cc1OC)[C@H](O)[C@H]1CCCN1C3 | 671 | 935 | 818 | –
COc1cc2c3c(c4ccc(O)cc4c2cc1OC)C[C@@H]1CCCN1C3 | 0.5 | 1.8 | 0.6 | Activity (Mus musculus [4]): Non-toxic; inhibition in vivo at 100 mg/kg (HCT-116 [5]): 35.7%; Activity (Mus musculus [7]): Non-toxic; Activity (Mus musculus [2]): Non-toxic; Activity (Mus musculus [8]): Non-toxic; inhibition in vivo at 200 mg/kg (HCT-116 [3]): 48.7%; inhibition in vivo at 25 mg/kg [9]: 46.9%; inhibition in vivo at 50 mg/kg [10]: 70.8%
CCc1c2c(nc3ccc(OC(=O)N4CCC(N5CCCCC5)CC4)cc13)-c1cc3c(c(=O)n1C2)COC(=O)[C@]3(O)CC.Cl | – | – | – | inhibition in vivo at 100 mg/kg [11]: 78.3%; Activity (Mus musculus [7]): Non-toxic; Activity (Mus musculus [12]): Non-toxic; Activity (Mus musculus [13]): Non-toxic; inhibition in vivo at 135 mg/kg (HCT-116 [14]): 77%; inhibition in vivo at 50 mg/kg [10]: 46.2%
COc1cc2c3c(c4ccc(O)cc4c2cc1OC)[C@H](O)[C@@H]1CCCN1C3 [TYLOPHORIDICINE E] | 1.3 | 2.9 | 2.7 | Activity (Mus musculus [7]): Toxic; Activity (Mus musculus [8]): Non-toxic; inhibition in vivo at 25 mg/kg [9]: 30.6%
